{
  "source": "ChEMBL document CHEMBL4354843",
  "about": "“Structure-Based Design of a Potent and Selective Covalent Inhibitor for SRC Kinase That Targets a P-Loop Cysteine” (J Med Chem, 2020)",
  "key": {"[1]": {"system": "Proto-oncogene tyrosine-protein kinase receptor Ret (Homo sapiens), P07949 [M918T]", "sequence (P07949 whole entry M918T, the tested form may be a part)": "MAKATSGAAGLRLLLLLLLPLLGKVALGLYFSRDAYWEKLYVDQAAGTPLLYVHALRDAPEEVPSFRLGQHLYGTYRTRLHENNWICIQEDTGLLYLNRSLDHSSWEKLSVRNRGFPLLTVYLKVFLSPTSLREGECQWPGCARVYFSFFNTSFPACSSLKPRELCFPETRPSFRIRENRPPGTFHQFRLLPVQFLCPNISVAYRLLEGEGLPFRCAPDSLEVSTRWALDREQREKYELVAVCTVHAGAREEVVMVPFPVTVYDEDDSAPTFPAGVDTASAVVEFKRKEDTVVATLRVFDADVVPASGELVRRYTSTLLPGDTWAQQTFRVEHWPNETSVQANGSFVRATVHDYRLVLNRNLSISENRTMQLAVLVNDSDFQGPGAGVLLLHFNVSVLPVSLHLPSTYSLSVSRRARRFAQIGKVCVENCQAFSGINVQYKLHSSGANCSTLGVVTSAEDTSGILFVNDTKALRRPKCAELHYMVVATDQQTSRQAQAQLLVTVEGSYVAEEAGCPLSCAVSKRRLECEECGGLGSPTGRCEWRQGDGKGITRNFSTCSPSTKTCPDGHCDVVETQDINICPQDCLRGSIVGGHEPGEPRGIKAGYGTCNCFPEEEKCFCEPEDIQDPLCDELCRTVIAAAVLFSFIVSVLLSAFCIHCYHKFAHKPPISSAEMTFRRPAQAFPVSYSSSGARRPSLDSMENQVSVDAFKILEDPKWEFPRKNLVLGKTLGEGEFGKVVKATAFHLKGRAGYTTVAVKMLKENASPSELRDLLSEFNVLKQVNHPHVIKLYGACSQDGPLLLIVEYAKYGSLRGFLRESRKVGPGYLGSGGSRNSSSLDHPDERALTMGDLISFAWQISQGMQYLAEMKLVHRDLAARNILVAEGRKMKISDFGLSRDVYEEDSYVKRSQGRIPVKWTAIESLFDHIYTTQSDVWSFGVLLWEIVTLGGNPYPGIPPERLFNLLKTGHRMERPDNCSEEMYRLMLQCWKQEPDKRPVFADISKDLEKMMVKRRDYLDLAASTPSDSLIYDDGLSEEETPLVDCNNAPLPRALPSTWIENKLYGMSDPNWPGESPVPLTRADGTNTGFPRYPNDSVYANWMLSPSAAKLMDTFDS", "assay": "Binding affinity to human partial length RET M918T mutant (E713 to D1014 residues) expressed in bacterial expression system assessed as residual binding level at 1 uM by Kinomescan method relative to control", "outline": "(§1)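 KinomeScan active site-directed competition binding panel (468 kinases), compound tested at 1 μM. Result expressed as remaining kinase signal versus DMSO control (percent of control).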"}, "[2]": {"target": "Mitogen-activated protein kinase kinase kinase 5 (Homo sapiens) (UniProt Q99683)", "sequence (Q99683 whole entry, the tested form may be a part)": "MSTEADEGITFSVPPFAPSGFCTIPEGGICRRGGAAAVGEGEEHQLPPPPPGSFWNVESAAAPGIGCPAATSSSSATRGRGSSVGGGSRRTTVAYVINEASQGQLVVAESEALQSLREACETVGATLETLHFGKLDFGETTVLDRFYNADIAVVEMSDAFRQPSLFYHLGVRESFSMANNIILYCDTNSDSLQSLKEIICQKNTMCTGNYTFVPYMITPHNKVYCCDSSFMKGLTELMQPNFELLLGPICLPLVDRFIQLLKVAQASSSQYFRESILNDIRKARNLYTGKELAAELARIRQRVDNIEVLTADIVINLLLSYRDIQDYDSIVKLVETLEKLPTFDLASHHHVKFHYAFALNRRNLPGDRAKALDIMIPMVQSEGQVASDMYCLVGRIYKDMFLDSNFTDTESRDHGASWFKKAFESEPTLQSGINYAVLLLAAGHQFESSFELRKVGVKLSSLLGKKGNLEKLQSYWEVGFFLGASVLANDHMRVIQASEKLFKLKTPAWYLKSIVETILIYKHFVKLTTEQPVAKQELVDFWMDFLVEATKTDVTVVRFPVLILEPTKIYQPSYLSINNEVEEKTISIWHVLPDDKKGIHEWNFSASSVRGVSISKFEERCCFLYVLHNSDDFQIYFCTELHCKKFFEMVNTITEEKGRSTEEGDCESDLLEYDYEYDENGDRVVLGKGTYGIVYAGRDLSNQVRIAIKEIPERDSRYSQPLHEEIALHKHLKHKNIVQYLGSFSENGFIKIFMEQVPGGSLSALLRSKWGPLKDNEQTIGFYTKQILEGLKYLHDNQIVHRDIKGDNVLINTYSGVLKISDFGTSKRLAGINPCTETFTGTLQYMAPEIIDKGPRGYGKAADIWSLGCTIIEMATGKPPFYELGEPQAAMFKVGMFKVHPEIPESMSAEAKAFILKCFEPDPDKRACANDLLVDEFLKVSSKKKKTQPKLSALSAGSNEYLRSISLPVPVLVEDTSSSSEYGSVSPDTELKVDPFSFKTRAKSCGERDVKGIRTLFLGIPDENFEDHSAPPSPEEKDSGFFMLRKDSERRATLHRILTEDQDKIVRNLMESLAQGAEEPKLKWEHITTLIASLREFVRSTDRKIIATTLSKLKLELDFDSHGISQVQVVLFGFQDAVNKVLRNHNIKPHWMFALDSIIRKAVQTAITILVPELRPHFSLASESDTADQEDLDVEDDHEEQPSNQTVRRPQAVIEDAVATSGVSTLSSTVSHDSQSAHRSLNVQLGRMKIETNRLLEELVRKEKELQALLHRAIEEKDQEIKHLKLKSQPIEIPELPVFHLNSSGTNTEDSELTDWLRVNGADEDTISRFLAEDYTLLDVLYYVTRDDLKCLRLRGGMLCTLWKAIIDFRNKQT", "assay": "Binding affinity to wild-type human partial length ASK1 (E648 to S964 residues) expressed in bacterial expression system assessed as residual binding level at 1 uM by Kinomescan method relative to control"}, "[3]": {"target": "Megakaryocyte-associated tyrosine-protein kinase (Homo sapiens) (UniProt P42679)", "sequence (P42679 whole entry, the tested form may be a part)": "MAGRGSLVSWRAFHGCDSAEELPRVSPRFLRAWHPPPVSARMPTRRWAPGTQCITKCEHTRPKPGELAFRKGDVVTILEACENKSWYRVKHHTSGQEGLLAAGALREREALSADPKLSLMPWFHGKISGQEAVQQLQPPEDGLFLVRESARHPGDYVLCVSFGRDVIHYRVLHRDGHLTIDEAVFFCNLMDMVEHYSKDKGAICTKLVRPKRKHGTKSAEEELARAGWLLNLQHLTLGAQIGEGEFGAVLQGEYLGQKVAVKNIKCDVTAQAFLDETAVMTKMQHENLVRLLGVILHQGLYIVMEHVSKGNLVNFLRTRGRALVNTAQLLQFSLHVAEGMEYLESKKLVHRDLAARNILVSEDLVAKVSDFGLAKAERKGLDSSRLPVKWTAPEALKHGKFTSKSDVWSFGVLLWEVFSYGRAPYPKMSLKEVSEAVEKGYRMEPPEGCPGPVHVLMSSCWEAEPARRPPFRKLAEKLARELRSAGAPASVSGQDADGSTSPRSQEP", "assay": "Binding affinity to wild-type human full length CTK (M43 to P508 residues) expressed in mammalian expression system assessed as residual binding level at 1 uM by Kinomescan method relative to control", "outline": "(§2)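 Active-site-directed KinomeScan competition binding panel covering 468 kinases, compound tested at 1 μM. Each readout is the kinase signal remaining with compound, expressed as a percentage of the DMSO control. […]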"}, "[4]": {"target": "SRSF protein kinase 2 (Homo sapiens) (UniProt P78362)", "assay": "Binding affinity to wild-type human full length SRPK2 (M1 to S686 residues) expressed in bacterial expression system assessed as residual binding level at 1 uM by Kinomescan method relative to control"}, "[5]": {"target": "STE20-like serine/threonine-protein kinase (Homo sapiens) (UniProt Q9H2G2)", "sequence (Q9H2G2 whole entry, looked up, the tested form may be a part)": "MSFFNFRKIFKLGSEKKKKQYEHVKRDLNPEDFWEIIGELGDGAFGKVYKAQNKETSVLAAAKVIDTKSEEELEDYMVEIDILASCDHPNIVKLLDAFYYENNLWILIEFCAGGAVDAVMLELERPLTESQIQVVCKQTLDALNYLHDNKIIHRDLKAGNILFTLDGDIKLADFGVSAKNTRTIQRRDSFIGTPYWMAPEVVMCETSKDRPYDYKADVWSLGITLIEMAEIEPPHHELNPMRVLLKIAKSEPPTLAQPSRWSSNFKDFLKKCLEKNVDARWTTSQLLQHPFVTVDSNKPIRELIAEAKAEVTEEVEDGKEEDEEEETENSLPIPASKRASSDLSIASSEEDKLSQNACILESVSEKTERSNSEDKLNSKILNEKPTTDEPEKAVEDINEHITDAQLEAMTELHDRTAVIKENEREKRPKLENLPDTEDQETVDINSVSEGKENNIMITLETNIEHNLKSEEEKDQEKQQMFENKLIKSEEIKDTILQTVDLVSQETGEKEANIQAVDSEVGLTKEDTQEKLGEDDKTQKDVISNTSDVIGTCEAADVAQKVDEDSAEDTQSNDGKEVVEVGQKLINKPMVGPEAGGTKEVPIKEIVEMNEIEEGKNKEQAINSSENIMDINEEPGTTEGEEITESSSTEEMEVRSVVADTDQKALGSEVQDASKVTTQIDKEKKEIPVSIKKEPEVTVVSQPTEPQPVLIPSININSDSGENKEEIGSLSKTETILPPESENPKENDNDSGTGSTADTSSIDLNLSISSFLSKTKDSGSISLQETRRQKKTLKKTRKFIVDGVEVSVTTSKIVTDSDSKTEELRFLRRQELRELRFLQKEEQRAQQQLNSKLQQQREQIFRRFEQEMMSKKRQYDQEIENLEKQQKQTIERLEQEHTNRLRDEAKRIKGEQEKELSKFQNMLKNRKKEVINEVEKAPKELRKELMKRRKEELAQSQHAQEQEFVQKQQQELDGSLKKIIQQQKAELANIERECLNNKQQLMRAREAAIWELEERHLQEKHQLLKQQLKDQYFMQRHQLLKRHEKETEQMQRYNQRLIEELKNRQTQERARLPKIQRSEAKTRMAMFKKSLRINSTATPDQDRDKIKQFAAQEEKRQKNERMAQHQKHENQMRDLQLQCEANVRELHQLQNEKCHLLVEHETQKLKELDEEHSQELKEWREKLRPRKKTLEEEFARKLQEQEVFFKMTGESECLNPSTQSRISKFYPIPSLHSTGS", "assay": "Binding affinity to wild-type human partial length SLK (S14 to A307 residues) expressed in bacterial expression system assessed as residual binding level at 1 uM by Kinomescan method relative to control"}, "[6]": {"target": "Dual specificity protein kinase TTK (Homo sapiens) (UniProt P33981)", "assay": "Binding affinity to wild-type human partial length TTK (N505 to V798 residues) expressed in bacterial expression system assessed as residual binding level at 1 uM by Kinomescan method relative to control", "outline": "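Active site-directed competition binding panel (KinomeScan, 468 kinases). Test compound at 1 μM. Read-out is kinase binding remaining versus DMSO control, expressed as percent of control. Scores above 35% are treated as weak binding.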"}, "[7]": {"target": "Tyrosine-protein kinase Fgr (Homo sapiens) (UniProt P09769)", "assay": "Binding affinity to wild-type human partial length FGR (L233 to T529 residues) expressed in bacterial expression system assessed as residual binding level at 1 uM by Kinomescan method relative to control", "outline": "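Active-site-directed competition binding panel of 468 kinases (KinomeScan), compound at 1 μM. The read-out is kinase remaining bound, given as a percentage of the DMSO control. […]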"}, "[8]": {"target": "Ribosomal protein S6 kinase alpha-4 (Homo sapiens) (UniProt O75676)", "assay": "Binding affinity to wild-type human partial length N-terminal RPS6KA4 kinase domain 1 expressed in bacterial expression system assessed as residual binding level at 1 uM by Kinomescan method relative to control"}, "[9]": {"target": "Cyclin-dependent kinase 14 (Homo sapiens) (UniProt O94921)", "assay": "Binding affinity to wild-type human full length PFTK1 (M1 to H451 residues) expressed in bacterial expression system assessed as residual binding level at 1 uM by Kinomescan method relative to control", "outline": "(§3)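 Active-site-directed competition binding panel (KinomeScan) covering 468 kinases. Test agent was screened at 1 μM. The read-out is the remaining kinase signal expressed relative to a DMSO control. Scores above 35%, taken as weak binding, were not reported.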"}, "[10]": {"target": "Tyrosine-protein kinase HCK (Homo sapiens, UniProt P08631)", "assay": "Inhibition of HCK (unknown origin)"}, "[11]": {"target": "Myotonin-protein kinase (Homo sapiens) (UniProt Q09013)", "assay": "Binding affinity to wild-type human partial length DMPK (V47 to V415 residues) expressed in bacterial expression system assessed as residual binding level at 1 uM by Kinomescan method relative to control"}, "[12]": {"target": "Mitogen-activated protein kinase kinase kinase 12 (DLK) (Homo sapiens) (UniProt Q12852)", "assay": "Binding affinity to wild-type human full length DLK (M1 to P859 residues) expressed in mammalian expression system assessed as residual binding level at 1 uM by Kinomescan method relative to control"}, "[13]": {"target": "Insulin-like growth factor 1 receptor (Homo sapiens) (UniProt P08069)", "assay": "Binding affinity to wild-type human partial length IGF1R (L972 to D1294 residues) expressed in bacterial expression system assessed as residual binding level at 1 uM by Kinomescan method relative to control"}, "[14]": {"target": "Maternal embryonic leucine zipper kinase (Homo sapiens) (UniProt Q14680)", "assay": "Binding affinity to wild-type human full length MELK (M1 to V651 residues) expressed in bacterial expression system assessed as residual binding level at 1 uM by Kinomescan method relative to control", "outline": "as §3"}, "[15]": {"target": "LIM domain kinase 1 (Homo sapiens) (UniProt P53667)", "assay": "Binding affinity to wild-type human full length LIMK1 (M1 to D647 residues) expressed in bacterial expression system assessed as residual binding level at 1 uM by Kinomescan method relative to control", "outline": "as §2"}, "[16]": {"target": "Interleukin-1 receptor-associated kinase 3 (Homo sapiens) (UniProt Q9Y616)", "assay": "Binding affinity to wild-type human partial length IRAK3 (V147 to E596 residues) expressed in bacterial expression system assessed as residual binding level at 1 uM by Kinomescan method relative to control"}, "[17]": {"system": "Receptor-type tyrosine-protein kinase FLT3 (Homo sapiens), P36888 [N841I]", "assay": "Binding affinity to human partial length FLT3 N841I mutant (V592 to Y969 residues) expressed in bacterial expression system assessed as residual binding level at 1 uM by Kinomescan method relative to control", "outline": "as §1"}, "[18]": {"target": "TGF-beta receptor type-1 (Homo sapiens) (UniProt P36897)", "assay": "Binding affinity to wild-type human partial length TGFBR1 (D179 to M503 residues) expressed in bacterial expression system assessed as residual binding level at 1 uM by Kinomescan method relative to control"}, "[19]": {"target": "MAP kinase-activated protein kinase 2 (Homo sapiens) (UniProt P49137)", "assay": "Binding affinity to wild-type human partial length MAPKAPK2 (V48 to D345 residues) expressed in bacterial expression system assessed as residual binding level at 1 uM by Kinomescan method relative to control"}, "[20]": {"target": "Serine/threonine-protein kinase 35 (Homo sapiens) (UniProt Q8TDR2)", "assay": "Binding affinity to wild-type human partial length STK35 (G182 to A534 residues) expressed in bacterial expression system assessed as residual binding level at 1 uM by Kinomescan method relative to control"}, "[21]": {"target": "Beta-adrenergic receptor kinase 1 (Homo sapiens) (UniProt P25098)", "sequence (P25098 whole entry, the tested form may be a part)": "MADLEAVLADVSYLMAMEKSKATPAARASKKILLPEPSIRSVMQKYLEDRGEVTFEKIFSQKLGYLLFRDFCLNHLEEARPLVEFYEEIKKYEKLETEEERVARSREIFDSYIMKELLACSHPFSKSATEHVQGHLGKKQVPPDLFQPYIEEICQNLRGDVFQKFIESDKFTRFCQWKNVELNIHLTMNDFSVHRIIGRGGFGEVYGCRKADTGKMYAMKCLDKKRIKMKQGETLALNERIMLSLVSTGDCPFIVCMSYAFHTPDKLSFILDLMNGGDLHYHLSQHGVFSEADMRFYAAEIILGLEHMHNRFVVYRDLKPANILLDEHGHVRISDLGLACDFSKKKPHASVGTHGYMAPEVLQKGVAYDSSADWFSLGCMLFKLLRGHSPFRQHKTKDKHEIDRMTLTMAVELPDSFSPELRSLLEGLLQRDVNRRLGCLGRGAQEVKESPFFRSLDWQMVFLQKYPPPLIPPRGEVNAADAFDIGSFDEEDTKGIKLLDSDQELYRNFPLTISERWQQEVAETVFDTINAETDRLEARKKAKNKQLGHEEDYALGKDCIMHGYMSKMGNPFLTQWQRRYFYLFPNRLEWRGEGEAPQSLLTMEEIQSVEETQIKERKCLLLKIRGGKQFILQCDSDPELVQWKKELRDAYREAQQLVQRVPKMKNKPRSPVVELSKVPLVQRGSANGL", "assay": "Binding affinity to wild-type human full length GRK2 (M1 to L689 residues) expressed in mammalian expression system assessed as residual binding level at 1 uM by Kinomescan method relative to control", "outline": "as §2"}},
  "data": [
    {"compound": "C=CC(=O)Nc1ccccc1Nc1nc(Nc2ccc(N3CCN(C)CC3)cc2)ncc1C(=O)Nc1c(C)cccc1Cl", "values": [
      {"measurement": "Activity", "setting": "[1]", "value": 87, "unit": "%"},
      {"measurement": "Activity", "setting": "[2]", "value": 100, "unit": "%"},
      {"measurement": "Activity", "setting": "[3]", "value": 100, "unit": "%"},
      {"measurement": "Activity", "setting": "[4]", "value": 100, "unit": "%"},
      {"measurement": "Activity", "setting": "[5]", "value": 100, "unit": "%"},
      {"measurement": "Activity", "setting": "[6]", "value": 94, "unit": "%"},
      {"measurement": "Activity", "setting": "[7]", "value": 30, "unit": "%"},
      {"measurement": "Activity", "setting": "[8]", "value": 100, "unit": "%"},
      {"measurement": "Activity", "setting": "[9]", "value": 100, "unit": "%"},
      {"measurement": "IC50", "setting": "[10]", "value": 3, "unit": "nM"},
      {"measurement": "Activity", "setting": "[11]", "value": 100, "unit": "%"},
      {"measurement": "Activity", "setting": "[12]", "value": 97, "unit": "%"},
      {"measurement": "Activity", "setting": "[13]", "value": 100, "unit": "%"},
      {"measurement": "Activity", "setting": "[14]", "value": 100, "unit": "%"},
      {"measurement": "Activity", "setting": "[15]", "value": 100, "unit": "%"},
      {"measurement": "Activity", "setting": "[16]", "value": 100, "unit": "%"},
      {"measurement": "Activity", "setting": "[17]", "value": 100, "unit": "%"},
      {"measurement": "Activity", "setting": "[18]", "value": 100, "unit": "%"},
      {"measurement": "Activity", "setting": "[19]", "value": 100, "unit": "%"},
      {"measurement": "Activity", "setting": "[20]", "value": 100, "unit": "%"},
      {"measurement": "Activity", "setting": "[21]", "value": 85, "unit": "%"}
    ]}
  ]
}
